This is an account of results in ChEMBL document CHEMBL1275351, “Novel spirotetracyclic zwitterionic dual H(1)/5-HT(2A) receptor antagonists for the treatment of sleep disorders” (J Med Chem, 2010).

The target of series [1] is Histamine H1 receptor (Homo sapiens, UniProt P35367). The series is described as follows: Antagonist activity against human histamine H1 receptor expressed in CHO cells by FLIPR assay. It counts as functional, cell-based.
For series [2], the target named is 5-hydroxytryptamine receptor 2B (Homo sapiens, UniProt P41595). The series is described as follows: Antagonist activity at human 5HT2B receptor expressed in human SH-SY5Y cells by FLIPR assay.
For series [3], the target named is Voltage-gated inwardly rectifying potassium channel KCNH2 (Homo sapiens, UniProt Q12809). The series is described as follows: Displacement of [3H]dofetilide from human ERG by scintillation proximity assay.
In series [4] the target is Histamine H1 receptor (Rattus norvegicus, UniProt P31390). The series is described as follows: Displacement of [3H]pyrilamine from histamine H1 receptor in Sprague-Dawley rat cortical membrane by liquid scintillation counting. Summed up:
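Cerebral cortex membranes from male Sprague-Dawley rats (200-250 g), 150 μg/well. Incubated with 0.6 nM [3H]pyrilamine in 50 mM HEPES, pH 7.4, for 2 h at room temperature. Filtered on PEI-soaked GF/B and counted by scintillation. Nonspecific binding with 10 μM cetirizine. Ki by Cheng-Prusoff; mean of two experiments in duplicate.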
For orientation: In a radioligand displacement assay an active substance lowers the binding of a labelled ligand.

The target of series [5] is 5-hydroxytryptamine receptor 2A (Rattus norvegicus, UniProt P14842). The experiment in a line: Displacement of [3H]ketanserin from 5HT2A receptor in Sprague-Dawley rat cortical membrane by liquid scintillation counting. The method, boiled down: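 Cerebral cortex membranes from male Sprague-Dawley rats (200-250 g), 50 μg/well. Incubated with 1 nM [3H]ketanserin in 50 mM Tris-HCl, 10 mM MgCl2, pH 7.4, for 1 h at 37 °C with shaking. Filtered on PEI-soaked GF/B and counted by scintillation. Nonspecific binding with 10 μM mianserin. Ki by Cheng-Prusoff; mean of two experiments in duplicate.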

For series [6], the target named is T1, Cytochrome P450 1A2 (Homo sapiens, UniProt P05177).
T1 sequence (P05177 whole entry): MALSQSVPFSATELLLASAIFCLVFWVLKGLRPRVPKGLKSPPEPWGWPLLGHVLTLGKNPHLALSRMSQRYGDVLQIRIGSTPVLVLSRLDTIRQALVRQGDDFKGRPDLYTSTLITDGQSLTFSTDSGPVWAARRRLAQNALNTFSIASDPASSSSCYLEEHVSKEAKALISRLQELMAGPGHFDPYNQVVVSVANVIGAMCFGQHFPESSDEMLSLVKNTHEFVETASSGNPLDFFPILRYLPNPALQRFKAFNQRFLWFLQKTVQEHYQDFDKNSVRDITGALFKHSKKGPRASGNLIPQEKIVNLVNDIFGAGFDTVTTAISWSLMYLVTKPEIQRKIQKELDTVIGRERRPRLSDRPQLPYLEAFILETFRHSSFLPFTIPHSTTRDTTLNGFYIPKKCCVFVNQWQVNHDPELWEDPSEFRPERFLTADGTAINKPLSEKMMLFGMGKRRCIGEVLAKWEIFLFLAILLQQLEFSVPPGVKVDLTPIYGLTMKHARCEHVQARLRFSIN
The series is described as follows: Inhibition of human CYP1A2 transfected in bactosome expression system by spectrofluorimetry. It counts as ADME. The method, boiled down:
(§1)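 Recombinant human CYP Bactosomes (0.1 mg/mL) in 50 mM phosphate buffer, pH 7.4. Compound at 0.1-10 μM was preincubated with fluorogenic substrate for 10 min at 37 °C, and the reaction was started with an NADPH regenerating system. Metabolite fluorescence was followed for 10 min. Substrates: 1A2 ethoxyresorufin 0.5 μM; 2C9 FCA 50 μM; 2C19 BMC 10 μM; 2D6 MMC 10 μM; 3A4 DEF 1 μM or 7-BQ 25 μM. Run in triplicate.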

In series [7] the target is Cytochrome P450 2C9 (Homo sapiens, UniProt P11712). The experiment in a line: Inhibition of human CYP2C9 transfected in bactosome expression system by spectrofluorimetry. It counts as ADME. Summed up:
as §1

In series [8] the target is Cytochrome P450 2C19 (Homo sapiens, UniProt P33261). The series is described as follows: Inhibition of human CYP2C19 transfected in bactosome expression system by spectrofluorimetry. It counts as ADME. The method, boiled down: as §1
For series [9], the target named is Cytochrome P450 2D6 (Homo sapiens, UniProt P10635). The series is described as follows: Inhibition of human CYP2D6 transfected in bactosome expression system by spectrofluorimetry. The class given is ADME. The method, boiled down:
as §1

Series [10] concerns the target Cytochrome P450 3A4 (Homo sapiens, UniProt P08684). The experiment in a line: Inhibition of human CYP3A4 transfected in bactosome expression system by spectrofluorimetry. The class given is ADME. Summed up:
as §1

Series [11] can be described thus: Fraction unbound in rat brain. The class given is ADME, tissue-based.
The nature of series [12]: Fraction unbound in rat blood. It counts as ADME, tissue-based.
Series [13] concerns Rattus norvegicus. The series is described as follows: Hypnotic activity in Sprague-Dawley rat assessed as total sleep time at 3 mg/kg, po administered during active phase. The class given is functional. Summed up: (§2)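 Male Sprague-Dawley rats (275-300 g) carried implanted telemetric EEG/EMG transmitters and were used 3 weeks after surgery. Oral dosing (2 mL/kg) was given 6 h after lights off (CT18) in a randomized crossover versus vehicle. Recording ran for 5 h in 10 s epochs scored by FFT. n = 8, mean ± SEM; one-way ANOVA with Dunnett's test.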

Series [14] deals with Rattus norvegicus. The series is described as follows: Hypnotic activity in Sprague-Dawley rat assessed as total sleep time at 10 mg/kg, po administered during active phase. It counts as functional. Summed up: as §2
In series [15] the test system is Rattus norvegicus. The series is described as follows: Hypnotic activity in Sprague-Dawley rat assessed as non-rapid eye movement latency period at 1 mg/kg, po administered during active phase. The class given is functional. Summed up: as §2
Series [16] deals with Rattus norvegicus. The series is described as follows: Hypnotic activity in Sprague-Dawley rat assessed as non-rapid eye movement latency period at 3 mg/kg, po administered during active phase. It counts as functional. Summed up:
as §2

Series [17] relates to Rattus norvegicus. The series is described as follows: Hypnotic activity in Sprague-Dawley rat assessed as non-rapid eye movement latency period at 10 mg/kg, po administered during active phase. It counts as functional. Summed up:
as §2

Series [18] has as its system Rattus norvegicus. The series is described as follows: Hypnotic activity in Sprague-Dawley rat assessed as non-rapid eye movement sleep at 1 mg/kg, po administered during active phase. The class given is functional. Summed up:
as §2

Series [19] deals with Rattus norvegicus. The experiment in a line: Hypnotic activity in Sprague-Dawley rat assessed as non-rapid eye movement sleep at 10 mg/kg, po administered during active phase. The class given is functional. The method, boiled down: as §2
The subject of series [20] is Rattus norvegicus. The series is described as follows: Hypnotic activity in Sprague-Dawley rat assessed as rapid eye movement latency period at 1 mg/kg, po administered during active phase. The class given is functional. Summed up:
as §2

Series [21] has as its system Rattus norvegicus. The series is described as follows: Hypnotic activity in Sprague-Dawley rat assessed as rapid eye movement latency period at 3 mg/kg, po administered during active phase. The class given is functional. Summed up:
as §2

The test system of series [22] is Rattus norvegicus. The experiment in a line: Hypnotic activity in Sprague-Dawley rat assessed as rapid eye movement latency period at 10 mg/kg, po administered during active phase. It counts as functional. Summed up:
as §2

The test system of series [23] is Rattus norvegicus. The series is described as follows: Hypnotic activity in Sprague-Dawley rat assessed as rapid eye movement sleep at 3 mg/kg, po administered during active phase. The class given is functional. The method, boiled down:
as §2

In series [24] the test system is Rattus norvegicus. The series is described as follows: Hypnotic activity in Sprague-Dawley rat assessed as rapid eye movement sleep at 10 mg/kg, po administered during active phase. The class given is functional. Summed up: as §2

Sequence of Voltage-gated inwardly rectifying potassium channel KCNH2 (Q12809 whole entry): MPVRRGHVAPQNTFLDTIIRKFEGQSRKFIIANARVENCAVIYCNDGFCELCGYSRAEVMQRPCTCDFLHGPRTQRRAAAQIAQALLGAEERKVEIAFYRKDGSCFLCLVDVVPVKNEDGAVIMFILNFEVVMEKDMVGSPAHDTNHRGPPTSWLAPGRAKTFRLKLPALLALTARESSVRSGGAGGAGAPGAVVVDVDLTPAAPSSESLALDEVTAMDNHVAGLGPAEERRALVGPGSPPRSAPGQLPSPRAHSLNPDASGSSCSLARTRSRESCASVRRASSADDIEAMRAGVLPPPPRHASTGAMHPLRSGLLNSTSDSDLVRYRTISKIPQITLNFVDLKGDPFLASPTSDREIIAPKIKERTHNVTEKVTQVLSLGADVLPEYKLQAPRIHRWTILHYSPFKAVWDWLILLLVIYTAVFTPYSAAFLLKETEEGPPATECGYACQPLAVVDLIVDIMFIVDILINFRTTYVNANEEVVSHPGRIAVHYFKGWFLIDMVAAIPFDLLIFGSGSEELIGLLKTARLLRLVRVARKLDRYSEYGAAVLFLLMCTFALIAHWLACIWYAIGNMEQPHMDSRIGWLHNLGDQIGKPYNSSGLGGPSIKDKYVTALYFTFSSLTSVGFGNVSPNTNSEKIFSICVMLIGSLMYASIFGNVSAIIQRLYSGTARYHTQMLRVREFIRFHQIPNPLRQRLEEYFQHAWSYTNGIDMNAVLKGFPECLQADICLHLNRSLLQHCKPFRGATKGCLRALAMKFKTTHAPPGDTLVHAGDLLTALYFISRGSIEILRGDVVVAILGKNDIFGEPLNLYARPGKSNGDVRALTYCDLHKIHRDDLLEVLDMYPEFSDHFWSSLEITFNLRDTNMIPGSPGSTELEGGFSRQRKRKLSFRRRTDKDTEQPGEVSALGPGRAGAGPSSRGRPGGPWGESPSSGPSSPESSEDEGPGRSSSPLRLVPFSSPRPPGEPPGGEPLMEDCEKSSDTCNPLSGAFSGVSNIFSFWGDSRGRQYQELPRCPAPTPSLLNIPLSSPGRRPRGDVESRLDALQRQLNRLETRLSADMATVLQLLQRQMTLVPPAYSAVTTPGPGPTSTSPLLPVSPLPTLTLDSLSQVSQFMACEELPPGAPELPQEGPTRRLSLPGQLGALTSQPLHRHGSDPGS
Sequence of Cytochrome P450 2D6 (P10635 whole entry): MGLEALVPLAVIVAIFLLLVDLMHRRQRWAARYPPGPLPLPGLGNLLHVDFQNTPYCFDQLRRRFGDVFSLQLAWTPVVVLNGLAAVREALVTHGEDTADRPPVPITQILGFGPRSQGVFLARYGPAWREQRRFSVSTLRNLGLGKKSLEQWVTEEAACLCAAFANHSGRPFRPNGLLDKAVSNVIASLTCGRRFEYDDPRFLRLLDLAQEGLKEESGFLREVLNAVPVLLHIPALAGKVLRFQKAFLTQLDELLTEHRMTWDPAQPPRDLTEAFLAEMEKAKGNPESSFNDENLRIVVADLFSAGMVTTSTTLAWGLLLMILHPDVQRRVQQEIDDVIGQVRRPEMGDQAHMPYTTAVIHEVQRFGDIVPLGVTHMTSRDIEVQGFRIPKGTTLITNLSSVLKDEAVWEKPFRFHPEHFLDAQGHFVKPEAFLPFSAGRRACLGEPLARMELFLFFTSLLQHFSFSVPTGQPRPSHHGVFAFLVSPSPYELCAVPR
Sequence of Cytochrome P450 3A4 (P08684 whole entry): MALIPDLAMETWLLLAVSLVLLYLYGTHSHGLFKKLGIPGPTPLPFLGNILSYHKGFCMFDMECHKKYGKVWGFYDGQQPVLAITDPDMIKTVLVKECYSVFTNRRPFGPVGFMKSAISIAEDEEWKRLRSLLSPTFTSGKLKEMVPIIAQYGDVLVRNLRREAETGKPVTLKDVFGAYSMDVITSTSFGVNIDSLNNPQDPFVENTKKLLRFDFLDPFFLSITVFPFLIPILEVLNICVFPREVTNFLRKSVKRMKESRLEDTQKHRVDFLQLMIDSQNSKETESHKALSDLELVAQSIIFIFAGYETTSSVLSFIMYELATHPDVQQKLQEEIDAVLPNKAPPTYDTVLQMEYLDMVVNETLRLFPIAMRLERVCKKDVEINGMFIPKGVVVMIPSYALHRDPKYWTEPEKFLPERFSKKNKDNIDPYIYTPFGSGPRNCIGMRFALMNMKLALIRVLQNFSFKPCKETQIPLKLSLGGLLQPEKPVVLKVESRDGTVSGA
Sequence of Histamine H1 receptor (Rattus norvegicus, UniProt P31390) (P31390 whole entry): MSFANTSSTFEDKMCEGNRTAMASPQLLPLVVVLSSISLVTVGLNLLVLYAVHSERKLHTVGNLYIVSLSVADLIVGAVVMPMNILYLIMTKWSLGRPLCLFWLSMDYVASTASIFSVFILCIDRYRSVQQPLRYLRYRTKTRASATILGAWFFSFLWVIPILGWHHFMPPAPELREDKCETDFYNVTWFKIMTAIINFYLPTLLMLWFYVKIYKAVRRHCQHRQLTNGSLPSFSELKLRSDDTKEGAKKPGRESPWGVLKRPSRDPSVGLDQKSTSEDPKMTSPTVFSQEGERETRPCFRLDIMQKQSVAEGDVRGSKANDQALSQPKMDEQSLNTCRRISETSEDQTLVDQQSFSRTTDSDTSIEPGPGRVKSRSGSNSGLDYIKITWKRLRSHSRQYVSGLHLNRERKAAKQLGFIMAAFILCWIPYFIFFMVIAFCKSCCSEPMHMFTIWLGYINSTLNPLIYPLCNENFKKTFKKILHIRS
Sequence of Cytochrome P450 2C19 (P33261 whole entry): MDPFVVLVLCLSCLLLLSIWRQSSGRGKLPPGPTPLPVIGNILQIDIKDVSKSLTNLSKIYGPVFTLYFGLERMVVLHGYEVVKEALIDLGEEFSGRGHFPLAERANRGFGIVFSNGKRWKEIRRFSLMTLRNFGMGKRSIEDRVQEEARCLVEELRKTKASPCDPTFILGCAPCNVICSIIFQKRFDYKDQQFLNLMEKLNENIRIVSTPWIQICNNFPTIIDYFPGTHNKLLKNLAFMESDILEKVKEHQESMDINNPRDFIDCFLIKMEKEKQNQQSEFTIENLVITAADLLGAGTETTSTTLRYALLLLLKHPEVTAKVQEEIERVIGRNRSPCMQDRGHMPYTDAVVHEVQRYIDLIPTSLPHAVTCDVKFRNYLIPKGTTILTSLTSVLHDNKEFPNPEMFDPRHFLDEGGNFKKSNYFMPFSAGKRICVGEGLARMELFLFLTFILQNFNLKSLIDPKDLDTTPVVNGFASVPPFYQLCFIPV
Sequence of Cytochrome P450 2C9 (P11712 whole entry): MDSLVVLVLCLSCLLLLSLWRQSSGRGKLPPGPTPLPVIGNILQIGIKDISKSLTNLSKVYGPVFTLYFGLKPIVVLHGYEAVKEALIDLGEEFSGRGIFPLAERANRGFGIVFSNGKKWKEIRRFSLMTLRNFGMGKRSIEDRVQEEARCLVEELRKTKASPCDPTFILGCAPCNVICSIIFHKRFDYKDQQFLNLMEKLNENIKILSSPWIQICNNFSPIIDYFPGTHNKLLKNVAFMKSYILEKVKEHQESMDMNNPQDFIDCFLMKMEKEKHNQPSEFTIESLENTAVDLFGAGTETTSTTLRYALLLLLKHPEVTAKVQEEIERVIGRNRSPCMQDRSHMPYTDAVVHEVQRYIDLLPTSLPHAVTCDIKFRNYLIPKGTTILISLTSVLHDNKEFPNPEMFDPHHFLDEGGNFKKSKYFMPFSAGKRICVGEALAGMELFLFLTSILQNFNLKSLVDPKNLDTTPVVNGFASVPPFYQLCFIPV
Sequence of 5-hydroxytryptamine receptor 2A (P14842 whole entry): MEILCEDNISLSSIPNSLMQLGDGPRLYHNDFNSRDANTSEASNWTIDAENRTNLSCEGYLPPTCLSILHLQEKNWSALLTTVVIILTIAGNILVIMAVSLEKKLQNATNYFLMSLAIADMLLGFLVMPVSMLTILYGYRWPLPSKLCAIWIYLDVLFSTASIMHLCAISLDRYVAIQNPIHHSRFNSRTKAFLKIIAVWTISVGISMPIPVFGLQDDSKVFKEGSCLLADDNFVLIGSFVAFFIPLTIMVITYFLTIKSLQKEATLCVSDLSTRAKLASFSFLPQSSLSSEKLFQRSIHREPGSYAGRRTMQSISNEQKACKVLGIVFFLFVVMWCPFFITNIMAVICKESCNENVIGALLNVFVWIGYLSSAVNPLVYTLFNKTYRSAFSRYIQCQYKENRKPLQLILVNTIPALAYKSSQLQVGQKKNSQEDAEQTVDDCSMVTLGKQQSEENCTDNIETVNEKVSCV
Sequence of 5-hydroxytryptamine receptor 2B (P41595 whole entry): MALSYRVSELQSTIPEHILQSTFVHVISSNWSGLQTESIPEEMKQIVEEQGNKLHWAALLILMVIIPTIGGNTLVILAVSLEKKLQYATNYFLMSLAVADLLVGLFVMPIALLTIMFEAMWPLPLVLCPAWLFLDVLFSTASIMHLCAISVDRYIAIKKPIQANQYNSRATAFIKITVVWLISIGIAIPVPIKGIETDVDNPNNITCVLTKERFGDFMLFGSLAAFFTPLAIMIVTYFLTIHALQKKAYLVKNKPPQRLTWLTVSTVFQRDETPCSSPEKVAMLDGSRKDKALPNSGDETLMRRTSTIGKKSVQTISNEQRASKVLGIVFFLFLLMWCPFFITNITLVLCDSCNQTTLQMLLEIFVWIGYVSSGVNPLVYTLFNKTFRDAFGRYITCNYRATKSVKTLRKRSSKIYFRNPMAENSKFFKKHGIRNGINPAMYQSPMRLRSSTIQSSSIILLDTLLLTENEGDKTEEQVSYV

Take `O=C(O)C1CN(C2CC[C@]3(Cc4ccccc4Cc4ccccc43)C2)C1` (some centres not stated): the Ki in series [1] was 0.00631 µM; in series [2], 0.0794 µM; in [4], 0.00562 µM; in series [5], 0.0331 µM. Besides, the IC50 in [3] is more than 50.1 µM; in series [6], more than 10 µM; in series [7] it was more than 10 µM; in series [8], more than 10 µM; in [9] it was more than 10 µM; in series [10], more than 10 µM. Moreover, the fraction unbound in series [11] worked out at 0.032; in [12], 0.12. Moreover, the Time in series [13] was 134.7 min; in series [14], 145.2 min; in series [15] it was 58.1 min; in [16], 51.6 min; in [17], 33.5 min; in series [18], 87.4 min. The Time in series [19] is 130.5 min; in [20], 77.8 min; in series [21] it was 81.6 min; in [22] it was 64.5 min; in series [23], 16.1 min; in [24] it was 14.6 min.
Turning to `O=C(O)C1CN(C2CCC3(Cc4ccccc4Oc4ccccc43)C2)C1` (configuration not stated), the Ki in [1] was 0.0501 µM; in series [2] it was 0.794 µM; in series [4], 0.0141 µM; in [5], 0.0339 µM. Besides, the IC50 is more than 50.1 µM in [3]; more than 10 µM in series [6]; more than 10 µM in series [7]; more than 10 µM in series [8]; more than 10 µM in series [9]; more than 10 µM in [10]. The fraction unbound in series [11] is 0.04; in series [12], 0.171. The Time in series [13] was 138.3 min; in series [14], 155.7 min; in series [15] it was 37.8 min; in series [16] it was 37.9 min; in series [17], 31.5 min; in series [18] it was 107.3 min. Further, the Time turned out to be 139.5 min in series [19]; 67 min in series [20]; 77.7 min in [21]; 63.4 min in series [22]; 15.1 min in series [23]; 16.2 min in [24].
Take `O=C(O)C1CCN(C2CC[C@]3(Cc4ccccc4Cc4ccccc43)C2)CC1` (some centres not stated): the Ki is 0.0501 µM in [1], 0.158 µM in series [2], 0.00468 µM in series [4] and 0.0339 µM in series [5]. For the same molecule, the IC50 is more than 63.1 µM in [3]; more than 10 µM in [6]; more than 10 µM in series [7]; more than 10 µM in series [8]; more than 10 µM in series [9]; more than 10 µM in [10]. Moreover, the fraction unbound in [11] was 0.031; in series [12], 0.182. In addition, the Time in [13] came to 105.2 min; in series [14], 105.2 min; in series [15], 69.8 min; in [16] it was 51.4 min; in series [17], 34.6 min; in series [18], 84.7 min. Also, the Time in series [19] was 104 min; in series [20], 83.6 min; in series [21], 77.9 min; in series [22], 83.8 min; in series [23], 11 min; in series [24] it was 12.6 min.

Usually Ki stands for a dissociation constant, usually derived from enzyme kinetics or from competition with a known ligand. Read a low Ki as higher affinity. One may read the IC50 as the concentration that gives 50% inhibition. Lower therefore signals greater potency. A word on the fraction unbound: it is free concentration divided by total concentration. Low values mean little free substance, high ones much free substance.
